Measured values from ChEMBL document CHEMBL1649517, “Effect of MexXY overexpression on ceftobiprole susceptibility in Pseudomonas aeruginosa” (2009).
In brackets after ≈: the same amount, converted by molar mass.

Assays:
Pseudomonas aeruginosa [1] = test: Antimicrobial activity against Pseudomonas aeruginosa isolate OC14551 harboring plasmid MexZ expressing mexXY gene by broth microdilution method; type: functional
Outline: (§1)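 CLSI broth microdilution MIC on P. aeruginosa transformants. Plasmids (control vector pJAK16, pMexXY or cloned mexZ repressor; 200 ng) were electroporated into fresh electrocompetent cells, and transformants were selected on Mueller-Hinton plates with chloramphenicol 200 or 400 μg/ml. Cultures were kept in chloramphenicol 200 μg/ml to maintain the plasmid, with 1 mM IPTG to induce the cloned gene.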

Pseudomonas aeruginosa [2] = test: Antimicrobial activity against Pseudomonas aeruginosa PAO1 harboring plasmid JAK16 expressing mexXY gene by broth microdilution method; type: functional; outline: as §1
Pseudomonas aeruginosa [3] = test: Antimicrobial activity against Pseudomonas aeruginosa isolate OC14812 by broth microdilution method; type: functional
Outline: (§2)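 Clinical P. aeruginosa isolates, baseline and posttreatment, collected in ceftobiprole phase III clinical trials. MICs were measured by CLSI broth microdilution.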

Pseudomonas aeruginosa [4] = test: Antimicrobial activity against Pseudomonas aeruginosa isolate OC14812 harboring plasmid JAK16 expressing mexXY gene by broth microdilution method; type: functional; outline: as §1
Pseudomonas aeruginosa [5] = test: Antimicrobial activity against Pseudomonas aeruginosa isolate OC17355 by broth microdilution method; type: functional; outline: as §2
Pseudomonas aeruginosa [6] = test: Antimicrobial activity against Pseudomonas aeruginosa isolate OC17355 harboring plasmid MexZ expressing mexXY gene by broth microdilution method; type: functional; outline: as §1
Pseudomonas aeruginosa [7] = test: Antimicrobial activity against Pseudomonas aeruginosa isolate OC14812 harboring plasmid MexZ expressing mexXY gene by broth microdilution method; type: functional; outline: as §1
Pseudomonas aeruginosa [8] = test: Antimicrobial activity against Pseudomonas aeruginosa isolate OC16827 by broth microdilution method; type: functional; outline: as §2
Pseudomonas aeruginosa [9] = test: Antimicrobial activity against Pseudomonas aeruginosa isolate OC14551 harboring plasmid JAK16 expressing mexXY gene by broth microdilution method; type: functional; outline: as §1
Pseudomonas aeruginosa [10] = test: Antimicrobial activity against Pseudomonas aeruginosa isolate OC16827 harboring plasmid JAK16 expressing mexXY gene by broth microdilution method; type: functional; outline: as §1
Pseudomonas aeruginosa [11] = test: Antimicrobial activity against Pseudomonas aeruginosa isolate OC14552 by broth microdilution method; type: functional; outline: as §2
Pseudomonas aeruginosa [12] = test: Antimicrobial activity against Pseudomonas aeruginosa isolate OC14805 by broth microdilution method; type: functional; outline: as §2
Pseudomonas aeruginosa [13] = test: Antimicrobial activity against Pseudomonas aeruginosa isolate OC17355 harboring plasmid JAK16 expressing mexXY gene by broth microdilution method; type: functional; outline: as §1
Pseudomonas aeruginosa [14] = test: Antimicrobial activity against Pseudomonas aeruginosa isolate OC16830 harboring plasmid JAK16 expressing mexXY gene by broth microdilution method; type: functional; outline: as §1
Pseudomonas aeruginosa [15] = test: Antimicrobial activity against Pseudomonas aeruginosa isolate OC16830 by broth microdilution method; type: functional; outline: as §2
Pseudomonas aeruginosa [16] = test: Antimicrobial activity against Pseudomonas aeruginosa PAO1 harboring plasmid MexZ expressing mexXY gene by broth microdilution method; type: functional; outline: as §1
Pseudomonas aeruginosa [17] = test: Antimicrobial activity against Pseudomonas aeruginosa isolate OC17349 by broth microdilution method; type: functional; outline: as §2
Pseudomonas aeruginosa [18] = test: Antimicrobial activity against Pseudomonas aeruginosa isolate OC14551 by broth microdilution method; type: functional; outline: as §2
Pseudomonas aeruginosa [19] = test: Antimicrobial activity against Pseudomonas aeruginosa isolate OC14805 on day 4 by broth microdilution method; type: functional; settings: isolate OC14805, 96 h; outline: as §2
Pseudomonas aeruginosa [20] = test: Antimicrobial activity against Pseudomonas aeruginosa isolate OC16827 harboring plasmid MexZ expressing mexXY gene by broth microdilution method
Pseudomonas aeruginosa [21] = test: Antimicrobial activity against Pseudomonas aeruginosa isolate OC16830 harboring plasmid MexZ expressing mexXY gene by broth microdilution method
Pseudomonas aeruginosa [22] = test: Antimicrobial activity against Pseudomonas aeruginosa isolate OC17349 on day 4 by broth microdilution method; type: functional; settings: isolate OC17349, 96 h; outline: as §2
Pseudomonas aeruginosa [23] = test: Antimicrobial activity against Pseudomonas aeruginosa isolate OC17349 after 7 to 14 days by broth microdilution method; type: functional; outline: as §2
Pseudomonas aeruginosa [24] = test: Antimicrobial activity against Pseudomonas aeruginosa PAO1 harboring plasmid MexXY expressing mexXY gene by broth microdilution method; type: functional; outline: as §1
Pseudomonas aeruginosa [25] = test: Antimicrobial activity against Pseudomonas aeruginosa isolate OC16827 harboring plasmid MexXY expressing mexXY gene by broth microdilution method; type: functional; outline: as §1
Pseudomonas aeruginosa [26] = test: Antimicrobial activity against Pseudomonas aeruginosa isolate OC14551 on day 8 by broth microdilution method; settings: isolate OC14551, 192 h
Pseudomonas aeruginosa [27] = test: Antimicrobial activity against Pseudomonas aeruginosa isolate OC16827 after end of treatment by broth microdilution method; type: functional; outline: as §2
Pseudomonas aeruginosa [28] = test: Antimicrobial activity against Pseudomonas aeruginosa isolate OC14805 after > 14 days by broth microdilution method; type: functional; settings: isolate OC14805, 336 h; outline: as §2
Pseudomonas aeruginosa [29] = test: Antimicrobial activity against Pseudomonas aeruginosa isolate OC17349 after end of treatment by broth microdilution method; type: functional; outline: as §2
Pseudomonas aeruginosa [30] = test: Antimicrobial activity against Pseudomonas aeruginosa isolate OC14552 on day 4 by broth microdilution method; type: functional; settings: isolate OC14552, 96 h; outline: as §2
Pseudomonas aeruginosa [31] = test: Antimicrobial activity against Pseudomonas aeruginosa isolate OC16827 on day 14 by broth microdilution method; type: functional; settings: isolate OC16827, 336 h; outline: as §2
Pseudomonas aeruginosa [32] = test: Antimicrobial activity against Pseudomonas aeruginosa isolate OC14805 after 7 to 14 days by broth microdilution method; type: functional; outline: as §2

Compound	MIC (Pseudomonas aeruginosa [1]) [µg/mL]	MIC (Pseudomonas aeruginosa [2]) [µg/mL]	MIC (Pseudomonas aeruginosa [3]) [µg/mL]	MIC (Pseudomonas aeruginosa [4]) [µg/mL]	MIC (Pseudomonas aeruginosa [5]) [µg/mL]	MIC (Pseudomonas aeruginosa [6]) [µg/mL]	MIC (Pseudomonas aeruginosa [7]) [µg/mL]	MIC (Pseudomonas aeruginosa [8]) [µg/mL]	MIC (Pseudomonas aeruginosa [9]) [µg/mL]	MIC (Pseudomonas aeruginosa [10]) [µg/mL]	MIC (Pseudomonas aeruginosa [11]) [µg/mL]	MIC (Pseudomonas aeruginosa [12]) [µg/mL]	MIC (Pseudomonas aeruginosa [13]) [µg/mL]	MIC (Pseudomonas aeruginosa [14]) [µg/mL]	MIC (Pseudomonas aeruginosa [15]) [µg/mL]	MIC (Pseudomonas aeruginosa [16]) [µg/mL]	MIC (Pseudomonas aeruginosa [17]) [µg/mL]	MIC (Pseudomonas aeruginosa [18]) [µg/mL]	MIC (Pseudomonas aeruginosa [20]) [µg/mL]	MIC (Pseudomonas aeruginosa [21]) [µg/mL]	other results
GENTAMICIN	4	4	8	8	4	0.25	2	4	8	4	4	2	16	8	8	0.25	4	4	–	–	–
Nc1nc(/C(=N/O)C(=O)N[C@@H]2C(=O)N3C(C(=O)O)=C(/C=C4\CCN([C@@H]5CCNC5)C4=O)CS[C@H]23)ns1 [CEFTOBIPROLE]	4 (≈ 7.48 µM)	4 (≈ 7.48 µM)	16 (≈ 29.9 µM)	16 (≈ 29.9 µM)	16 (≈ 29.9 µM)	2 (≈ 3.74 µM)	2 (≈ 3.74 µM)	4 (≈ 7.48 µM)	16 (≈ 29.9 µM)	4 (≈ 7.48 µM)	4 (≈ 7.48 µM)	2 (≈ 3.74 µM)	8 (≈ 15 µM)	16 (≈ 29.9 µM)	16 (≈ 29.9 µM)	1 (≈ 1.87 µM)	4 (≈ 7.48 µM)	16 (≈ 29.9 µM)	1 (≈ 1.87 µM)	1 (≈ 1.87 µM)	MIC (Pseudomonas aeruginosa [19]): 4 µg/mL (≈ 7.48 µM); MIC (Pseudomonas aeruginosa [22]): 16 µg/mL (≈ 29.9 µM); MIC (Pseudomonas aeruginosa [23]): 16 µg/mL (≈ 29.9 µM); MIC (Pseudomonas aeruginosa [24]): 32 µg/mL (≈ 59.9 µM); MIC (Pseudomonas aeruginosa [25]): 16 µg/mL (≈ 29.9 µM); MIC (Pseudomonas aeruginosa [26]): 16 µg/mL (≈ 29.9 µM); MIC (Pseudomonas aeruginosa [27]): 16 µg/mL (≈ 29.9 µM); MIC (Pseudomonas aeruginosa [28]): 16 µg/mL (≈ 29.9 µM); MIC (Pseudomonas aeruginosa [29]): 16 µg/mL (≈ 29.9 µM); MIC (Pseudomonas aeruginosa [30]): 4 µg/mL (≈ 7.48 µM); MIC (Pseudomonas aeruginosa [31]): 16 µg/mL (≈ 29.9 µM); MIC (Pseudomonas aeruginosa [32]): 16 µg/mL (≈ 29.9 µM)
CC(C)(O/N=C(\C(=O)N[C@@H]1C(=O)N2C(C(=O)[O-])=C(C[n+]3ccccc3)CS[C@H]12)c1csc(N)n1)C(=O)O [CEFTAZIDIME]	4 (≈ 7.32 µM)	2 (≈ 3.66 µM)	4 (≈ 7.32 µM)	4 (≈ 7.32 µM)	4 (≈ 7.32 µM)	4 (≈ 7.32 µM)	4 (≈ 7.32 µM)	2 (≈ 3.66 µM)	4 (≈ 7.32 µM)	2 (≈ 3.66 µM)	4 (≈ 7.32 µM)	2 (≈ 3.66 µM)	4 (≈ 7.32 µM)	2 (≈ 3.66 µM)	2 (≈ 3.66 µM)	1 (≈ 1.83 µM)	4 (≈ 7.32 µM)	4 (≈ 7.32 µM)	2 (≈ 3.66 µM)	2 (≈ 3.66 µM)	MIC (Pseudomonas aeruginosa [24]): 1 µg/mL (≈ 1.83 µM); MIC (Pseudomonas aeruginosa [25]): 2 µg/mL (≈ 3.66 µM)
O=C(O)c1cn(C2CC2)c2cc(N3CCNCC3)c(F)cc2c1=O [CIPROFLOXACIN]	–	–	1 (≈ 3.02 µM)	1 (≈ 3.02 µM)	4 (≈ 12.1 µM)	1 (≈ 3.02 µM)	–	–	–	–	0.12 (≈ 0.362 µM)	–	4 (≈ 12.1 µM)	–	–	0.12 (≈ 0.362 µM)	4 (≈ 12.1 µM)	–	0.12 (≈ 0.362 µM)	0.12 (≈ 0.362 µM)	MIC (Pseudomonas aeruginosa [24]): 1 µg/mL (≈ 3.02 µM)
CO/N=C(\C(=O)N[C@@H]1C(=O)N2C(C(=O)[O-])=C(C[N+]3(C)CCCC3)CS[C@H]12)c1csc(N)n1	4 (≈ 8.32 µM)	2 (≈ 4.16 µM)	8 (≈ 16.6 µM)	8 (≈ 16.6 µM)	8 (≈ 16.6 µM)	2 (≈ 4.16 µM)	2 (≈ 4.16 µM)	2 (≈ 4.16 µM)	16 (≈ 33.3 µM)	2 (≈ 4.16 µM)	4 (≈ 8.32 µM)	2 (≈ 4.16 µM)	8 (≈ 16.6 µM)	8 (≈ 16.6 µM)	8 (≈ 16.6 µM)	1 (≈ 2.08 µM)	4 (≈ 8.32 µM)	8 (≈ 16.6 µM)	2 (≈ 4.16 µM)	4 (≈ 8.32 µM)	MIC (Pseudomonas aeruginosa [24]): 8 µg/mL (≈ 16.6 µM); MIC (Pseudomonas aeruginosa [25]): 8 µg/mL (≈ 16.6 µM)
